Active and inactive are the calls of the source. The rule behind the calls is not given here.

Assay [1] addresses T1, Monoglyceride lipase (Mus musculus) (UniProt O35678).
T1 sequence (whole entry): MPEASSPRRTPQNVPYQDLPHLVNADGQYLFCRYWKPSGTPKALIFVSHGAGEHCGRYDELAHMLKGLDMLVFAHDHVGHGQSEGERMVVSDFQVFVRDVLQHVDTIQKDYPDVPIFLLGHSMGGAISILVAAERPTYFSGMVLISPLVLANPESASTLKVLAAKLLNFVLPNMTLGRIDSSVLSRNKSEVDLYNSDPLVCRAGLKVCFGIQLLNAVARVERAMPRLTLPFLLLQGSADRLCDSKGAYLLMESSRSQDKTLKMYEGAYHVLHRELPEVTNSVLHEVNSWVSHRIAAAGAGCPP
In words: Inhibition of MGLL in FP-rhodamine-labelled mouse brain membrane at 10 uM after 30 mins preincubated for 30 mins followed by HT-01 labelling measured after 30 mins by gel-based competitive ABPP assay. Format: tissue-based. The method in brief:
(§1)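 Mouse brain membrane proteome (1 mg/mL) preincubated with compound for 30 min at 37 °C, then labelled with FP-rhodamine or HT-01 (1 μM final) for 30 min at 37 °C. Quenched in SDS loading buffer, run on 10% SDS-PAGE and scanned for in-gel fluorescence. Bands assigned by gel migration.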

For assay [2], the target named is T2, Monoacylglycerol lipase ABHD6 (Mus musculus) (UniProt Q8R2Y0).
T2 sequence (whole entry): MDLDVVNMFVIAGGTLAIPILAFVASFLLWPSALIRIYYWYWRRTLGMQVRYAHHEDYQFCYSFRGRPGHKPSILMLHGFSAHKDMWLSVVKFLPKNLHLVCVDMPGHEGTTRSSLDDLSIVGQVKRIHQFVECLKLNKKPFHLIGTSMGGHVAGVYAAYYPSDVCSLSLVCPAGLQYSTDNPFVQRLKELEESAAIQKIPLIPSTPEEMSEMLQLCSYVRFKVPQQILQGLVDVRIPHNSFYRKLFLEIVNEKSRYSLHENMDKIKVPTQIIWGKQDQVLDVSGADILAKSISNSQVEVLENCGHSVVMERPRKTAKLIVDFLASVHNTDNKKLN
In words: Inhibition of ABHD6 in FP-rhodamine-labelled mouse brain membrane at 0.01 uM after 30 mins preincubated for 30 mins followed by HT-01 labelling measured after 30 mins by gel-based competitive ABPP assay. Format: tissue-based. The essentials:
as §1

Assay [3] concerns the target T2, Monoacylglycerol lipase ABHD6 (Mus musculus). In words: Inhibition of ABHD6 in FP-rhodamine-labelled mouse brain membrane at 10 nM preincubated for 30 mins followed by FP-rhodamine labelling measured after 30 mins by gel-based competitive ABPP assay. Format: tissue-based. The method in brief:
as §1

Assay [4] deals with T3, Fatty-acid amide hydrolase 1 (Mus musculus) (UniProt O08914).
T3 sequence (whole entry): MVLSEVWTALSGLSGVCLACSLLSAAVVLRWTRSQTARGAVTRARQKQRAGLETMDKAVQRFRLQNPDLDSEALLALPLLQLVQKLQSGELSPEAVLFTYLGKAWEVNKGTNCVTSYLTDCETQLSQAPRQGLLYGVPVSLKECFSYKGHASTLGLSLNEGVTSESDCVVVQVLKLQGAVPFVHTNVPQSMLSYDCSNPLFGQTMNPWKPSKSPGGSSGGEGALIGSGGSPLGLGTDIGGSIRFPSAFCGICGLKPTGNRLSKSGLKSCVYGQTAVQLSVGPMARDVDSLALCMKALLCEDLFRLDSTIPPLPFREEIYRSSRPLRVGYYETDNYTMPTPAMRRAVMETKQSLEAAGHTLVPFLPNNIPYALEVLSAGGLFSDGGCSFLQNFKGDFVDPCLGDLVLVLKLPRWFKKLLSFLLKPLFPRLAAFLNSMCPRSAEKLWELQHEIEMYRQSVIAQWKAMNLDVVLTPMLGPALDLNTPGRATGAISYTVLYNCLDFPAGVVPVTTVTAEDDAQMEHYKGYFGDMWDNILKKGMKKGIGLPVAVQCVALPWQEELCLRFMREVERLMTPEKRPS
In words: Inhibition of mouse brain FAAH at 10 uM after 30 mins by FP-rhodamine ABPP-based SDS-PAGE analysis relative to control.

Assay [5] deals with T4, Diacylglycerol lipase-beta (Mus musculus) (UniProt Q91WC9).
T4 sequence (whole entry): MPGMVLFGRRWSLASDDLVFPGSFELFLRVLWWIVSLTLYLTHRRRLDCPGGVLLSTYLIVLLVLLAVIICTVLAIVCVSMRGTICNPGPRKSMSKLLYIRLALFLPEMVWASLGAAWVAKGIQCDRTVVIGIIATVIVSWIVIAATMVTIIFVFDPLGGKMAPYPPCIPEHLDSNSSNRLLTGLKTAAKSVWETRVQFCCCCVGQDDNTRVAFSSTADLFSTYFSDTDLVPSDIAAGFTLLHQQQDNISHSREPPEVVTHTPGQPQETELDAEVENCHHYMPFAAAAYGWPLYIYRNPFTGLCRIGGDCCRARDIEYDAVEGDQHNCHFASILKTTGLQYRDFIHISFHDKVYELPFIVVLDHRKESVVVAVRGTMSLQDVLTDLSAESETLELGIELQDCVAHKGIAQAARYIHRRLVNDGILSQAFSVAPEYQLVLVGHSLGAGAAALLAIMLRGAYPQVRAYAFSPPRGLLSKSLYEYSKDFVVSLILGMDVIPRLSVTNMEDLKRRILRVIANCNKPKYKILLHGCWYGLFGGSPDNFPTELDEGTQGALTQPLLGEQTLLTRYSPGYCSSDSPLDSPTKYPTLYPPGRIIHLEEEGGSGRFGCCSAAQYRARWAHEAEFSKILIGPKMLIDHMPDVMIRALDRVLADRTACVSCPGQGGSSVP
The assay is described as follows: Inhibition of FP-rhodamine-labelled recombinant mouse DAGLbeta expressed in HEK293T cells at 100 nM preincubated for 30 mins followed by FP-rhodamine labelling measured after 30 mins by gel-based competitive ABPP assay. Format: cell-based. The settings on record: HEK-293T. The essentials: (§2)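 Mouse DAGLβ transiently overexpressed in HEK293T. Lysate diluted to 0.3 mg/mL in 50 mM HEPES pH 7.2, 100 mM NaCl, 5 mM CaCl₂, 0.1% Triton X-100, 10% DMSO. Compound preincubated 30 min at 37 °C, then 1 μM probe for 30 min at 37 °C, SDS-PAGE and in-gel fluorescence.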

For assay [6], the target named is T4, Diacylglycerol lipase-beta (Mus musculus). In words: Inhibition of FP-rhodamine-labelled recombinant mouse DAGLbeta expressed in HEK293T cells at 10 uM preincubated for 30 mins followed by FP-rhodamine labelling measured after 30 mins by gel-based competitive ABPP assay. Format: cell-based. Particulars: HEK-293T. The method in brief: as §2
The target in assay [7] is T1, Monoglyceride lipase (Mus musculus). In words: Inhibition of mouse brain MGLL at 10 uM after 30 mins by FP-rhodamine ABPP-based mass spectrometry relative to control.
The target in assay [8] is Acyl-protein thioesterase 2 (Mus musculus) (UniProt Q9WTL7). In words: Inhibition of FP-rhodamine-labelled recombinant mouse LYPLA2 at 10 uM preincubated for 30 mins followed by FP-rhodamine labelling measured after 30 mins by gel-based competitive ABPP assay.
Acyl-protein thioesterase 2 (Mus musculus), sequence (Q9WTL7 whole entry): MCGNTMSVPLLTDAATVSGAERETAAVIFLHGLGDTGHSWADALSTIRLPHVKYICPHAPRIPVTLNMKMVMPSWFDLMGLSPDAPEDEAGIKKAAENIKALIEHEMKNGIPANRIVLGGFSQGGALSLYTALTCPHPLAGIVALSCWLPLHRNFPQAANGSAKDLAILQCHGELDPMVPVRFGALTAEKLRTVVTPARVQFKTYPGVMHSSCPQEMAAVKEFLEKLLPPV
The target of assay [9] is T2, Monoacylglycerol lipase ABHD6 (Mus musculus). The assay is described as follows: Inhibition of ABHD6 in FP-rhodamine-labelled mouse brain membrane at 1 nM preincubated for 30 mins followed by FP-rhodamine labelling measured after 30 mins by gel-based competitive ABPP assay. Format: tissue-based. The essentials:
as §1

Assay [10] addresses T4, Diacylglycerol lipase-beta (Mus musculus). In words: Inhibition of FP-rhodamine-labelled recombinant mouse DAGLbeta expressed in HEK293T cells at 1 uM preincubated for 30 mins followed by FP-rhodamine labelling measured after 30 mins by gel-based competitive ABPP assay. Format: cell-based. The settings on record: HEK-293T. The essentials: as §2
Assay [11] addresses Acyl-protein thioesterase 1 (Mus musculus) (UniProt P97823). The assay is described as follows: Inhibition of FP-rhodamine-labelled recombinant mouse LYPLA1 at 10 uM preincubated for 30 mins followed by FP-rhodamine labelling measured after 30 mins by gel-based competitive ABPP assay.

Acyl-protein thioesterase 1 (Mus musculus), sequence (P97823 whole entry): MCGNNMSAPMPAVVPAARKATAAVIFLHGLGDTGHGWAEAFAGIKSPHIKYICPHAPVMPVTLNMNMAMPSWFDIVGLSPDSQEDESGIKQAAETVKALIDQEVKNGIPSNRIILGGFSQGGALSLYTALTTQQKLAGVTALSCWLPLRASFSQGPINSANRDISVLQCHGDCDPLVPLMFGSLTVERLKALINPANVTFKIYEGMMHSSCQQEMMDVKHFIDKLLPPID

A word on the inhibition: it is the percentage by which the read-out fell short of the control. Regarding `COc1ccc(-c2ccc(-c3cn(C(=O)N4CCCCC4c4ccccc4)nn3)cc2)cc1` (racemic), the inhibition entry in assay [1], in assay [2] and in assay [4] was “Active” throughout. Also, the inhibition in assay [3] was determined as 30%; in [5], 0%; in assay [6], 0%.

As for `COc1ccccc1-c1ccc(-c2cn(C(=O)N3CCCCC3Cc3ccccc3)nn2)cc1` (racemic), the inhibition result in assay [7], in assay [1] and in assay [2] was “Active” each time. Besides, the inhibition turned out to be 89% in [3], 66% in [5] and 100% in assay [6].

In the case of `COc1ccccc1-c1ccc(-c2cn(C(=O)N3CCCCC3c3ccccc3)nn2)cc1` (racemic), the inhibition entry in [7], in assay [1], in assay [2] and in [4] was “Active” each time. For the same compound, the inhibition in assay [3] worked out at 82%; in [5] it was 14%; in assay [6], 70%.

With `NC(=O)c1ccc(-c2ccc(-c3cn(C(=O)N4CCCCC4c4ccccc4)nn3)cc2)cc1` (racemic), the inhibition result in assay [8], in assay [4] and in assay [11] was “Active” throughout. The values for the inhibition in [3], in assay [9] and in assay [10] were 27%, 17% and 0%, respectively.

Regarding `O=C(N1CCCCC1Cc1ccccc1)n1cc(-c2ccc(-c3cccc(CO)c3)cc2)nn1` (racemic), the inhibition entry in [1] and in assay [2] was “Active” each time. Besides, the inhibition was 91% in [3], 37% in assay [5] and 91% in assay [6].

Take `O=C(N1CCCCC1c1ccccc1)n1cc(-c2ccc(-c3ccc(CO)cc3)cc2)nn1` (racemic): the inhibition result in assay [8], in assay [4] and in [11] was “Active” throughout. For the same compound, the inhibition in assay [3] came out at 47%; in [9], 18%; in [10], 0%.

As for `O=C(N1CCCCC1c1ccccc1)n1cc(-c2ccc(-c3ccccc3CO)cc2)nn1` (racemic), the inhibition entry in [8], in assay [4] and in [11] was “Active” each time. Further, the inhibition in assay [3] amounted to 98%; in assay [9] it was 38%; in [10], 0%.

`O=C(O)c1cccc(-c2ccc(-c3cn(C(=O)N4CCCCC4CCc4ccccc4)nn3)cc2)c1` (racemic): the inhibition in assay [3] came out at 94%; in [9] it was 33%; in assay [10], 4%. In assay [4], the inhibition entry was “Active”.

In the case of `O=C(c1ccc(-c2ccc(-c3cn(C(=O)N4CCCCC4Cc4ccccc4)nn3)cc2)cc1)N1CCCCC1` (racemic), the inhibition entry in assay [1] and in [2] was “Active” throughout. Also, the inhibition in [3] stood at 79%; in [5] it was 15%; in assay [6], 58%.

With `O=C(c1ccc(-c2ccc(-c3cn(C(=O)N4CCCCC4c4ccccc4)nn3)cc2)cc1)N1CCCCC1` (racemic), the inhibition entry in assay [8] and in assay [11] was “Active” in each case. Besides, the inhibition in [3] was 94%; in [9] it was 35%; in [10], 0%.

The values above are taken from ChEMBL document CHEMBL3259629, “Discovery and optimization of piperidyl-1,2,3-triazole ureas as potent, selective, and in vivo-active inhibitors of α/β-hydrolase domain containing 6 (ABHD6)” (J Med Chem, 2013).
